Our source for the Activity, IC50 and Drug uptake values is ChEMBL document CHEMBL6071208, “Promoting Apoptosis in MCF-7 Cells via ROS Generation by Quinolino-triazoles Derived from One-Pot Telescopic Synthesis” (ACS Med Chem Lett, 2024).

The source made the active and inactive calls. No cut-off for these calls is given here.

The test system of data set [1] is MCF7. Kind of data set: Induction of apoptosis in human MCF7 cells assessed as increase in number of necrotic cells at 12 uM incubated for 24 hrs by acridine orange/EtBr staining based fluorescence microscopic analysis.
Data set [2] deals with MCF7. Kind of data set: Induction of DNA fragmentation in human MCF7 cells assessed as increase in fragmented nuclei at 12 uM measured for 24 hrs by DAPI staining based fluorescence microscopic analysis. Type of data set: functional, cell-based. Put shortly:
(§1)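 MCF-7 nuclei stained with DAPI after exposure, with cisplatin (5 μM) as reference. Fluorescence microscopy scored condensed and fragmented nuclei. Images represent three individual experiments. Scale bar 150 μm.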

For data set [3], the system named is MCF7. The data set is described as follows: Cytotoxicity against human MCF7 cells assessed inhibition of cell proliferation measured for 24 hrs by MTT assay. Type of data set: functional, cell-based. The conditions noted are these: MCF7, 24 h. Put shortly: (§2)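 MTT read-out of proliferation after 24 h exposure; MCF-7 breast cancer cells alongside noncancerous human embryonic kidney HEK-293 cells. IC50 in μM taken as the average ± SD of three individual experiments.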
Background: Tetrazolium dyes change colour on reduction, which living cells bring about.

Data set [4] relates to MCF7. The data set is described as follows: Induction of DNA fragmentation in human MCF7 cells assessed as increase in condensed nuclei at 12 uM measured for 24 hrs by DAPI staining based fluorescence microscopic analysis. Type of data set: functional, cell-based. The gist of the method: as §1
Data set [5] deals with MCF7. Kind of data set: Induction of apoptosis in human MCF7 cells assessed as decrease in Bcl-2 mRNA expression at 12 uM measured for 24 hrs bt RT-PCR analysis. Type of data set: functional, cell-based. Put shortly: (§3)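 mRNA levels of Bax, Bad (pro-apoptotic) and Bcl-2 (anti-apoptotic) measured in treated MCF-7 cells relative to untreated control. Mean ± SD of three independent studies.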

Data set [6] has as its system MCF7. Kind of data set: Induction of apoptosis in human MCF7 cells assessed as increase in Bax mRNA expression at 12 uM measured for 24 hrs bt RT-PCR analysis. Type of data set: functional, cell-based. The gist of the method: as §3
Data set [7] is described as follows: Drug localization in human MCF7 cells at 12 uM incubated for 24 hrs by DAPI staining based confocal fluorescence microscopic analysis. Type of data set: ADME, cell-based. The conditions noted are these: mcf7, 24 h.
Data set [8] concerns Mitochondrial membrane. The data set is described as follows: Induction of mitochondrial membrane potential loss in human MCF7 cells assessed as increase in fluorescence intensity at 12 uM measured for 24 hrs by rhodamine-123 dye based flow cytometry analysis (reference value: 8%). Put shortly:
(§4)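 MCF-7 cells stained with rhodamine-123. Flow cytometry gave the percentage of cells with mitochondrial membrane potential loss against the untreated basal control. Mean ± SD of three independent investigations.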
On the technique in general: A flow cytometer gives signals particle by particle.

Data set [9] relates to MCF7. Kind of data set: Induction of intracellular ROS generation in human MCF7 cells at 12 uM incubated for 24 hrs by DCFDA staining based fluorescence microscopic analysis. Type of data set: functional, cell-based. Put shortly:
(§5)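 DCFDA-loaded MCF-7 cells imaged by fluorescence microscopy at 20× for qualitative ROS signal. Cisplatin serves as standard. Images represent three experiments. Scale bar 150 μm.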

Data set [10] deals with HEK293. Kind of data set: Cytotoxicity against HEK293 cells assessed inhibition of cell proliferation measured after 24 hrs by MTT assay. Type of data set: toxicity, cell-based. The conditions noted are these: human, hek293, 24 h. The gist of the method:
as §2

The test system of data set [11] is MCF7. The data set is described as follows: Induction of apoptosis in human MCF7 cells assessed as increase in Bad mRNA expression at 12 uM measured for 24 hrs bt RT-PCR analysis. It is filed as functional, cell-based. The gist of the method:
as §3

Data set [12] has as its system MCF7. Kind of data set: Induction of ROS production in human MCF7 cells assessed as increase in ROS level at 12 uM incubated for 24 hrs by DCFH-DA staining based flow cytometry analysis. It is filed as functional, cell-based. The gist of the method:
(§6)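 Intracellular ROS measured with the H2DCFDA probe. Esterase-deacetylated dye is oxidised to fluorescent DCF (ex 498/em 522 nm). Flow cytometry gave the percentage of ROS-positive MCF-7 cells against untreated control, with cisplatin (5 μM) as positive control. Mean ± SD of three independent investigations.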

Data set [13] deals with Mitochondrial membrane. The data set is described as follows: Induction of mitochondrial membrane potential loss in human MCF7 cells assessed as increase in fluorescence intensity at 12 uM measured for 24 hrs by rhodamine-123 dye based flow cytometry analysis. The gist of the method: as §4
Data set [14] concerns MCF7. The data set is described as follows: Induction of apoptosis in human MCF7 cells assessed as increase in number of late apoptotic cells at 12 uM incubated for 24 hrs by acridine orange/EtBr staining based fluorescence microscopic analysis.
Data set [15] deals with MCF7. The data set is described as follows: Induction of apoptosis in human MCF7 cells assessed as decrease in Bcl-2 mRNA expression at 10 uM measured for 24 hrs bt RT-PCR analysis. Type of data set: functional, cell-based. Put shortly:
as §3

Data set [16] has as its system MCF7. The data set is described as follows: Induction of apoptosis in human MCF7 cells assessed as increase in Bax mRNA expression at 10 uM measured for 24 hrs bt RT-PCR analysis. It is filed as functional, cell-based. Put shortly: as §3
Data set [17] in a line: Drug localization in cytoplasm of human MCF7 cells assessed as increase in red fluorescence at 10 uM incubated for 24 hrs by DAPI staining based confocal fluorescence microscopic analysis. Type of data set: ADME, subcellular. The conditions noted are these: mcf7, 24 h.
In data set [18] the test system is MCF7. Kind of data set: Induction of apoptosis in human MCF7 cells assessed as increase in Bad mRNA expression at 10 uM measured for 24 hrs bt RT-PCR analysis. It is filed as functional, cell-based. Put shortly:
as §3

Data set [19] deals with Mitochondrial membrane. The data set is described as follows: Induction of mitochondrial membrane potential loss in human MCF7 cells assessed as increase in fluorescence intensity at 10 uM measured for 24 hrs by rhodamine-123 dye based flow cytometry analysis (reference value: 8%). The gist of the method: as §4
Data set [20] deals with MCF7. Kind of data set: Induction of apoptosis in human MCF7 cells assessed as increase in early apoptotic cells at 10 uM incubated for 24 hrs by acridine orange/EtBr staining based fluorescence microscopic analysis. It is filed as functional, cell-based. Put shortly: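 Acridine orange/ethidium bromide dual staining of MCF-7 cells, with cisplatin (5 μM) as reference. Fluorescence microscopy classified cells as live (green nuclei), early apoptotic, late apoptotic or necrotic (orange-red nuclei). Images represent three independent experiments.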

Data set [21] in a line: Drug localization in nucleus of human MCF7 cells assessed as increase in red fluorescence at 10 uM incubated for 24 hrs by DAPI staining based confocal fluorescence microscopic analysis. The conditions noted are these: mcf7, 24 h. It is filed as ADME, subcellular.
The subject of data set [22] is MCF7. Kind of data set: Induction of DNA fragmentation in human MCF7 cells assessed as increase in fragmented nuclei at 10 uM measured for 24 hrs by DAPI staining based fluorescence microscopic analysis. Type of data set: functional, cell-based. Put shortly: as §1
Data set [23] has as its system MCF7. The data set is described as follows: Induction of intracellular ROS generation in human MCF7 cells at 10 uM incubated for 24 hrs by DCFDA staining based fluorescence microscopic analysis. Type of data set: functional, cell-based. The gist of the method:
as §5

The subject of data set [24] is MCF7. Kind of data set: Induction of DNA fragmentation in human MCF7 cells assessed as increase in condensed nuclei at 10 uM measured for 24 hrs by DAPI staining based fluorescence microscopic analysis. It is filed as functional, cell-based. The gist of the method: as §1
For data set [25], the system named is MCF7. Kind of data set: Induction of ROS production in human MCF7 cells assessed as increase in ROS level at 10 uM incubated for 24 hrs by DCFH-DA staining based flow cytometry analysis. Type of data set: functional, cell-based. Put shortly:
as §6

In data set [26] the test system is Mitochondrial membrane. Kind of data set: Induction of mitochondrial membrane potential loss in human MCF7 cells assessed as increase in fluorescence intensity at 10 uM measured for 24 hrs by rhodamine-123 dye based flow cytometry analysis. Put shortly: as §4

By IC50 is commonly meant the concentration at which inhibition is half-maximal. Read a low IC50 as greater potency in that assay.

Consider `NC(=O)c1n[nH]nc1-c1cc2ccccc2nc1Oc1ccc(Br)cc1`, for which the outcome in data set [1], in data set [2], in [4], in data set [5], in data set [6] and in [9] was Active. For the same compound, the outcome in data set [11], in [12], in [13] and in data set [14] was Active. This compound registered an IC50 in data set [3] of 12 µM. Further, the Drug uptake entry in [7] is reported as “Not Active”. Besides, the Activity is 14% in data set [8] and “Non-Toxic” in [10].
As for `Cc1ccc(Oc2nc3ccccc3cc2-c2n[nH]nc2C(N)=O)cc1`, in [3], half-maximal inhibition (IC50) was put at 62.5 µM.
Consider `N#Cc1ccc(Oc2nc3ccccc3cc2-c2n[nH]nc2C(N)=O)cc1`, for which the outcome in data set [15], in [16], in data set [18], in data set [20], in data set [22] and in data set [23] was Active. In addition, the result in data set [24], in [25] and in [26] was Active. Moreover, the IC50 in [3] is 10 µM. The Drug uptake entry in data set [17] and in data set [21] was “Active” each time. Further, the Activity in data set [19] is 23%; in data set [10], “Non-Toxic”.
Regarding `CCOC(=O)c1n[nH]nc1-c1cc2ccccc2nc1Oc1ccccc1`, in [3], half-maximal inhibition (IC50) required 90 µM.
Same read-out and setting: for `CCOC(=O)c1n[nH]nc1-c1cc2ccc(C)cc2nc1Oc1ccc(C#N)cc1` the value was 19 µM.
On the same count and under the same terms, for `CCOC(=O)c1n[nH]nc1-c1cc2ccc(C)cc2nc1Oc1ccc(I)cc1` the value was 20 µM; for `NC(=O)c1n[nH]nc1-c1cc2ccccc2nc1Oc1ccc(I)cc1`, 17.5 µM.
Same read-out and setting: for `CCOC(=O)c1n[nH]nc1-c1cc2ccc(C)cc2nc1Oc1ccc(C)cc1` the value was 42.5 µM; for `CCOC(=O)c1n[nH]nc1-c1cc2cc(C)c(C)cc2nc1Oc1ccc(C#N)cc1`, 65 µM; for `CCOC(=O)c1n[nH]nc1-c1cc2ccccc2nc1Oc1ccc(C)cc1`, 53 µM.
